Data taken from ChEMBL document CHEMBL5705892, “MK-2206, an allosteric Akt inhibitor, enhances antitumor efficacy by standard chemotherapeutic agents or molecular targeted drugs in vitro and in vivo” (Mol Cancer Ther, 2010).
The source made the active and inactive calls. The rule behind the calls is not given here.

Experiments:
NCI-N87 [1] = experiment: Antiproliferative activity against human NCI-N87 cells assessed as reduction in cell proliferation measured after 72 hrs by celltiter-glo assay; assay type: functional, cell-based; conditions: NCI-N87, 72 h
In short: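 Cells in RPMI 1640 with 10% heat-inactivated FBS at 37°C and 5% CO₂ were seeded at 2 to 3 × 10³ per well. […] Growth was read as cellular ATP by CellTiter-Glo.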

SK-BR-3 = experiment: Synergistic antiproliferative activity against human SK-BR-3 cells assessed as combination index at ED50 measured after 72 hrs in presence of lapatinib by celltiter-glo assay; assay type: functional
NCI-H358 = experiment: Synergistic antiproliferative activity against human NCI-H358 cells assessed as combination index at ED75 measured after 72 hrs in presence of erlotinib by celltiter-glo assay; assay type: functional
A-431 = experiment: Synergistic antiproliferative activity against human A-431 cells assessed as combination index at ED90 measured after 72 hrs in presence of erlotinib by celltiter-glo assay; assay type: functional
In short: (§1)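 Cells were seeded at 2–3 × 10³ per well in RPMI 1640 with 10% FBS. At 24 h, MK-2206 and the partner drug were added simultaneously at constant concentration ratios spanning each agent's IC₅₀, for 72 h. Growth was read as cellular ATP by CellTiter-Glo. CI was taken from median-effect plots of each agent alone and in combination (Chou–Talalay), at ED₅₀, ED₇₅ and ED₉₀.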

[2] = Toxicity in human NCI-H292 cells xenografted CD-1 mouse assessed as death at 360 mg/kg, po administered once a week for 2 weeks and measured during compound dosing; assay type: organism-based; conditions: in vivo, 336 h
In short: (§2)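 NCI-H292 cells in 50% Matrigel/PBS injected s.c. into flank of female CD1-nude mice; dosing began after 2 wk at mean tumour 0.2 cm³, n = 5/group. […] Body weight and signs monitored; treatment ended day 16.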

[3] = Toxicity in human NCI-H292 cells xenografted CD-1 mouse assessed as weight loss at 360 mg/kg, po administered once a week for 2 weeks starting 2 hrs post-erlotinib treatment and measured during compound dosing; assay type: organism-based; conditions: in vivo, 336 h; in short: as §2
SK-OV-3 = experiment: Synergistic antiproliferative activity against human SK-OV-3 cells assessed as combination index at ED50 treated 24 hrs prior to lapatinib and measured after 72 hrs by celltiter-glo assay; assay type: functional; conditions: time 96 hrs
NCI-N87 [4] = experiment: Synergistic antiproliferative activity against lapatinib pretreated human NCI-N87 cells assessed as combination index at ED50 measured after 72 hrs by celltiter-glo assay; assay type: functional
HCC1954 = experiment: Synergistic antiproliferative activity against human HCC1954 cells assessed as combination index at ED50 measured after 96 hrs in presence of lapatinib by celltiter-glo assay; assay type: functional
MDA-MB-468 = experiment: Synergistic antiproliferative activity against human MDA-MB-468 cells assessed as combination index at ED75 measured after 96 hrs in presence of lapatinib by celltiter-glo assay; assay type: functional
HCC70 = experiment: Antitumor activity against human HCC70 cells xenografted in CB17/icr SCID mouse assessed as tumor growth inhibition at 120 mg/kg, po administered 3 times per week for 3 weeks starting 2 hrs post-lapatinib treatment and measured twice a week during compound dosing by caliper method; assay type: functional, organism-based
In short: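 Female C.B-17/ICR-scid mice were given s.c. HCC70 cells in 50% Matrigel/50% PBS in the left flank. They were randomized at a mean tumor size of 0.2 cm³, n = 5 per group. Lapatinib (distilled water) was given at 100 mg/kg po, 5 d/wk for 3 wk. MK-2206 (30% Captisol) was given at 120 mg/kg po, 3×/wk, 2 h after lapatinib. Calipers twice weekly; volume = […] × 0.5.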

[5] = Toxicity in human HCC70 cells xenografted CB17/icr SCID mouse at 120 mg/kg, po administered 3 times per week for 3 weeks starting 2 hrs post-lapatinib treatment and measured during compound dosing; assay type: organism-based; conditions: in vivo, 504 h
In short: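 HCC70 cells in 50% Matrigel/PBS injected s.c. into flank of female C.B-17/ICR-scid mice; dosing began after 3 wk, groups randomized at mean tumour 0.2 cm³ (n = 5). Lapatinib 100 mg/kg p.o. in distilled water, 5 d/wk for 3 wk; MK-2206 in 30% Captisol p.o. 3×/wk for 3 wk, given 2 h after lapatinib. Body weight and physical signs monitored throughout.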

[6] = Toxicity in human SK-OV-3 cells xenografted CB17/icr SCID mouse at 60 to 120 mg/kg, po administered 3 times per week for 2 weeks starting 2 hrs post lapatinib treatment and measured during compound dosing; assay type: organism-based; conditions: in vivo, 336 h, dose 60-120 mg/kg
In short: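 SK-OV-3 cells in 50% Matrigel/PBS injected s.c. into flank of female C.B-17/ICR-scid mice; dosing began after 3 wk, randomized at mean tumour 0.13 cm³ (n = 5). Lapatinib 100 mg/kg p.o. in distilled water 5 d/wk for 2 wk; MK-2206 in 30% Captisol p.o. days 0, 2, 4, 7, 9, 11. Body weight and physical signs monitored.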

BT-474 [7] = experiment: Synergistic antiproliferative activity against human BT-474 cells assessed as combination index at ED50 measured after 72 hrs in presence of docetaxel by celltiter-glo assay; assay type: functional
In short: (§3)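 Cells grown in RPMI 1640 with 10% heat-inactivated FBS at 37°C, 5% CO₂. Seeded at 2 to 3 × 10³ per well; drugs added 24 h later. […] Viability read as cellular ATP by CellTiter-Glo. CI calculated by Chou–Talalay from median-effect plots at ED50, ED75 and ED90.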

BT-474 [8] = experiment: Synergistic antiproliferative activity against docetaxel pretreated human BT-474 cells assessed as combination index at ED75 measured after 72 hrs by celltiter-glo assay; assay type: functional
MDA-MB-453 = experiment: Synergistic antiproliferative activity against human MDA-MB-453 cells assessed as combination index at ED50 measured after 72 hrs in presence of docetaxel by celltiter-glo assay; assay type: functional; in short: as §3
A2780 [9] = experiment: Synergistic antiproliferative activity against human A2780 cells assessed as combination index at ED50 measured after 72 hrs in presence of camptothecin by celltiter-glo assay; assay type: functional; in short: as §1
NCI-H460 [10] = experiment: Synergistic antiproliferative activity against human NCI-H460 cells assessed as combination index at ED90 measured after 72 hrs in presence of doxorubicin by celltiter-glo assay; assay type: functional
NCI-H460 [11] = experiment: Synergistic antiproliferative activity against human NCI-H460 cells assessed as combination index at ED90 measured after 72 hrs in presence of carboplatin by celltiter-glo assay; assay type: functional
A2780 [12] = experiment: Cell cycle arrest in human A2780 cells assessed as increase in accumulation of cells at sub-G1 phase measured after 72 hrs in presence of doxorubicin by propidium iodide staining based flow cytometry; assay type: functional
NCI-H460 [13] = experiment: Antitumor activity against human NCI-H460 cells xenografted in CD1 nude mouse assessed as reduction in tumor volume at 120 mg/kg, po administered 3 times per week for 2 weeks in presence of gemcitabine by caliper method; assay type: functional, organism-based
In short: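 NCI-H460 cells were injected s.c. in Matrigel/PBS into CD1-nude mice (female in the carboplatin study). Mice were randomized at 0.2 cm³, n = 5. Carboplatin was given at 50 mg/kg or gemcitabine at 100 mg/kg, i.v. in saline, on days 0 and 7. MK-2206 (30% Captisol) was given at 120 mg/kg po on days 0, 2, 4, 7, 9, 11. Tumors measured by caliper twice weekly.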

Cl.NC1(c2ccc(-c3nc4ccn5c(=O)[nH]nc5c4cc3-c3ccccc3)cc2)CCC1
IC50 (NCI-N87 [1]): 1600 nM | CI50 (SK-BR-3): 0.43 | CI75 (NCI-H358): 0.19 | CI90 (A-431): 0.14 | Activity [2]: Non-Toxic | Activity [3]: Toxic | CI50 (SK-OV-3): 0.18 | CI50 (NCI-N87 [4]): 0.18 | CI50 (HCC1954): 0.18 | CI75 (MDA-MB-468): 0.18 | TGI (HCC70): Active | Activity [5]: Non-Toxic | Activity [6]: Non-Toxic | CI50 (BT-474 [7]): 1 | CI75 (BT-474 [8]): 0.5 | CI50 (MDA-MB-453): 1.2 | CI50 (A2780 [9]): 0.56 | CI90 (NCI-H460 [10]): 0.17 | CI90 (NCI-H460 [11]): 0.37 | Activity (A2780 [12]): Dose-Dependent Effect | Activity (NCI-H460 [13]): Active
